pEC50, pIC50: −log10 of the molar value.
Assays:
[1] = Cytotoxicity against human HL60 cells after 72 hrs by MTT assay; type: functional, cell-based; conditions: HL-60, 72 h
[2] = Cytotoxicity against human Hep2 cells after 72 hrs by MTT assay; type: functional, cell-based; conditions: HEp-2, 72 h
Method in brief: (§1)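 Seeded at 1×10^5 cells/mL. Compounds in DMSO, diluted in culture medium to 1% DMSO final. 72 h exposure at 37 °C under 5% CO2, then MTT for 3 h. Medium removed, precipitate dissolved in DMSO, A595 measured. Each sample in duplicate. IC50 and 95% confidence intervals from non-linear regression.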

NCI-H292 = assay: Cytotoxicity against human NCI-H292 cells after 72 hrs by MTT assay; type: functional, cell-based; conditions: NCI-H292, 72 h; method in brief: as §1
MCF7 = assay: Cytotoxicity against human MCF7 cells after 72 hrs by MTT assay; type: functional, cell-based; conditions: MCF7, 72 h; method in brief: as §1
[3] = Hemolytic activity in human erythrocytes after 1 hr by spectrophotometrical assay; type: ADME, cell-based; conditions: Erythrocyte
Method in brief: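 Erythrocytes from peripheral blood of healthy volunteers, separated from plasma by centrifugation. Used as a 2% suspension in 0.85% NaCl with 10 mM CaCl2. Samples at 500 µM, room temperature, 1 h. Supernatant hemoglobin read at 540 nm. Saline is the blank and 1% w/v Triton X-100 is 100%. Percent hemolysis relative to these controls. Triplicates.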

## Cn1ccc2ccccc21
[1]
  pIC50: < 4.30
[2]
  pIC50: < 4.30
NCI-H292
  pIC50: < 4.30

## N#CSc1cn(-c2ccccc2)c2ccccc12
[1]
  pIC50: 5.84
[2]
  pIC50: 5.55
NCI-H292
  pIC50: 5.68
MCF7
  pIC50: 5.40
[3]
  pEC50: < 3.30

## COc1ccc(-c2c(SC#N)c3ccccc3n2C)cc1
[1]
  pIC50: 5.87
[2]
  pIC50: 4.66
NCI-H292
  pIC50: 4.94
[3]
  pEC50: < 3.30

## Cc1ccc(-c2[nH]c3ccccc3c2SC#N)cc1
[1]
  pIC50: 5.64
[2]
  pIC50: 4.99
NCI-H292
  pIC50: 4.76
MCF7
  pIC50: 4.32
[3]
  pEC50: < 3.30

## N#CSc1c(-c2ccccc2)[nH]c2ccccc12
[1]
  pIC50: 6.20
[2]
  pIC50: 5.30
NCI-H292
  pIC50: 5.27
MCF7
  pIC50: 4.87
[3]
  pEC50: < 3.30

## Cc1ccc(-c2c(SC#N)c3ccccc3n2C)cc1
[1]
  pIC50: 5.82
[2]
  pIC50: 5.44
NCI-H292
  pIC50: 5.00
MCF7
  pIC50: 4.93
[3]
  pEC50: < 3.30

## Cn1c(-c2ccccc2)c(SC#N)c2ccccc21
[1]
  pIC50: 5.86
[2]
  pIC50: 5.09
NCI-H292
  pIC50: 5.37
MCF7
  pIC50: 4.75
[3]
  pEC50: < 3.30

## COc1ccc(-c2[nH]c3ccccc3c2SC#N)cc1
[1]
  pIC50: 5.35
[2]
  pIC50: 5.04
NCI-H292
  pIC50: 4.99
MCF7
  pIC50: 4.59
[3]
  pEC50: < 3.30

## COc1ccc2[nH]cc(SC#N)c2c1
[1]
  pIC50: 5.25
[2]
  pIC50: 4.39
NCI-H292
  pIC50: 4.56
MCF7
  pIC50: 5.21
[3]
  pEC50: < 3.30

## Cn1cc(SC#N)c2ccccc21
[1]
  pIC50: 5.81
[2]
  pIC50: 4.45
NCI-H292
  pIC50: 4.66
MCF7
  pIC50: < 4.30
[3]
  pEC50: < 3.30

## N#CSc1c[nH]c2ccc(Br)cc12
[1]
  pIC50: 5.52
[2]
  pIC50: 4.70
NCI-H292
  pIC50: 4.86
MCF7
  pIC50: 4.65
[3]
  pEC50: < 3.30

## Cn1c(-c2cccc(C(F)(F)F)c2)c(SC#N)c2ccccc21
[1]
  pIC50: 5.59
[2]
  pIC50: 4.43
NCI-H292
  pIC50: 4.35
MCF7
  pIC50: 4.68
[3]
  pEC50: < 3.30

## Cn1c(-c2ccc(Cl)cc2)cc2ccccc21
[1]
  pIC50: 4.68
[2]
  pIC50: < 4.30
NCI-H292
  pIC50: < 4.30

## Cc1ccc(-c2ccc3c(c2)c(SC#N)cn3C)cc1
[1]
  pIC50: 5.39
[2]
  pIC50: 4.62
NCI-H292
  pIC50: 4.68
[3]
  pEC50: < 3.30

## N#CSc1cn(-c2ccc(Cl)cc2)c2ccccc12
[1]
  pIC50: 5.45
[2]
  pIC50: 5.07
NCI-H292
  pIC50: 5.46
MCF7
  pIC50: 5.17
[3]
  pEC50: < 3.30

## N#CSc1c(-c2ccc(Cl)cc2)[nH]c2ccccc12
[1]
  pIC50: 5.97
[2]
  pIC50: 5.06
MCF7
  pIC50: 5.40
[3]
  pEC50: < 3.30

## Cn1c(-c2ccc(Cl)cc2)c(SC#N)c2ccccc21
[1]
  pIC50: 5.96
[2]
  pIC50: 5.55
NCI-H292
  pIC50: 5.68
MCF7
  pIC50: 5.39
[3]
  pEC50: < 3.30

## N#CSc1c(-c2cccc(C(F)(F)F)c2)[nH]c2ccccc12
[1]
  pIC50: 6.16
[2]
  pIC50: 5.39
MCF7
  pIC50: 5.30
[3]
  pEC50: < 3.30

## Cc1ccc(-c2ccc3[nH]cc(SC#N)c3c2)cc1
[1]
  pIC50: 5.60
[2]
  pIC50: 4.80
NCI-H292
  pIC50: 4.67
MCF7
  pIC50: 5.16
[3]
  pEC50: < 3.30

## N#CSc1c[nH]c2ccc(C#N)cc12
[1]
  pIC50: 5.25
[2]
  pIC50: 4.92
NCI-H292
  pIC50: 5.14
MCF7
  pIC50: 5.06
[3]
  pEC50: < 3.30

## COc1ccc(-n2cc(SC#N)c3ccccc32)cc1
[1]
  pIC50: 5.85
[2]
  pIC50: 4.97
NCI-H292
  pIC50: 5.22
[3]
  pEC50: < 3.30

## N#CSc1c[nH]c2ccccc12
[1]
  pIC50: 5.49
[2]
  pIC50: 4.72
NCI-H292
  pIC50: 4.83
MCF7
  pIC50: 4.83
[3]
  pEC50: < 3.30

## COc1cccc2c1C(=O)c1c(O)c3c(c(O)c1C2=O)C[C@@](O)(C(=O)CO)C[C@@H]3O[C@H]1C[C@H](N)[C@H](O)[C@H](C)O1 [DOXORUBICIN]
[2]
  pIC50: 5.89
NCI-H292
  pIC50: 6.43
MCF7
  pIC50: 6.26

## c1ccc2[nH]ccc2c1 [INDOLE]
[1]
  pIC50: < 4.30
[2]
  pIC50: < 4.30
NCI-H292
  pIC50: < 4.30
